# ChEMBL document CHEMBL4689842, “EUbOPEN Chemogenomics Library wave 1” (2021)
# “And” between values parts separate entries of the source, which are not always exact repeats. Equal entries are not always repeated.
# Tested on: U2OS
# Experiment: Multiplex assay against U2OS
# Type: toxicity, cell-based
# Settings: human
# How it was run: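 Cells were classed with CellPathfinder machine-learning gating, first as Hoechst high-intensity objects or normal cells, then (normal cells) as healthy, pyknosed or fragmented nuclei, and finally (pyknosed cells) as mitotic or apoptotic. Staining of live cells at seeding used Hoechst33342, BioTracker Green Microtubule Cytoskeleton Dye, MitoTracker Red and Annexin V Alexa Fluor 680, with imaging on a CQ1 microscope at 37°C and 5% CO2 after compound addition. Tubulin, mitochondrial-mass and membrane-permeability phenotypes are per cents of healthy-nucleus cells.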
# [1] = 12 h, 1 µM, compound concentration 1 uM, replicate 1
# [2] = 12 h, 1 µM, compound concentration 1 uM, replicate 2
# [3] = 12 h, 10 µM, compound concentration 10 uM, replicate 1
# [4] = 12 h, 10 µM, compound concentration 10 uM, replicate 2
# [5] = 24 h, 1 µM, compound concentration 1 uM, replicate 1
# [6] = 24 h, 1 µM, compound concentration 1 uM, replicate 2
# [7] = 24 h, 10 µM, compound concentration 10 uM, replicate 1
# [8] = 24 h, 10 µM, compound concentration 10 uM, replicate 2
# [9] = 48 h, 10 µM, compound concentration 10 uM, replicate 1
# [10] = 48 h, 10 µM, compound concentration 10 uM, replicate 2
compound,measurement,setting,value
COc1cc2nccc(Oc3ccc(NC(=O)Nc4cc(C)on4)c(Cl)c3)c2cc1OC.O,Population Apoptotic (%),[1],50% and 42%
same,Population Fragmented Nuclei (%),[1],7% and 3%
same,Population Healthy Nuclei (%),[1],86% and 89%
same,Population Membrane Permeable-Phenotype (%),[1],26%
same,Population Mitotic Cells (%),[1],50% and 57%
same,Population Normal (%),[1],95% and 98%
same,Population Pyknosed Nuclei (%),[1],6% and 7%
same,Total Cell Count,[1],193 and 192
same,Population Apoptotic (%),[2],0%
same,Population Fragmented Nuclei (%),[2],10% and 8%
same,Population Healthy Nuclei (%),[2],77% and 91%
same,Population Hoechst High Intensity Objects (%),[2],6% and 14%
same,Population Membrane Permeable-Phenotype (%),[2],25% and 19%
same,Population Mitochondria Different-Phenotype (%),[2],61% and 24%
same,Population Mitotic Cells (%),[2],0%
same,Population Normal (%),[2],93% and 85%
same,Population Pyknosed Nuclei (%),[2],12% and 0%
same,Population Tubulin-Different-Phenotype (%),[2],19%
same,Total Cell Count,[2],132 and 71
same,Population Apoptotic (%),[3],70%
same,Population Fragmented Nuclei (%),[3],16%
same,Population Healthy Nuclei (%),[3],57%
same,Population Hoechst High Intensity Objects (%),[3],11%
same,Population Membrane Permeable-Phenotype (%),[3],25%
same,Population Mitochondria Different-Phenotype (%),[3],96%
same,Population Mitotic Cells (%),[3],30%
same,Population Normal (%),[3],88%
same,Population Pyknosed Nuclei (%),[3],25%
same,Population Tubulin-Different-Phenotype (%),[3],100%
same,Total Cell Count,[3],152
same,Population Apoptotic (%),[4],71%
same,Population Fragmented Nuclei (%),[4],11%
same,Population Healthy Nuclei (%),[4],75%
same,Population Hoechst High Intensity Objects (%),[4],3%
same,Population Membrane Permeable-Phenotype (%),[4],36%
same,Population Mitochondria Different-Phenotype (%),[4],97%
same,Population Mitotic Cells (%),[4],28%
same,Population Normal (%),[4],96%
same,Population Pyknosed Nuclei (%),[4],12%
same,Population Tubulin-Different-Phenotype (%),[4],97%
same,Total Cell Count,[4],58
same,Population Apoptotic (%),[5],73% and 33%
same,Population Healthy Nuclei (%),[5],62% and 92%
same,Population Membrane Permeable-Phenotype (%),[5],42% and 15%
same,Population Mitotic Cells (%),[5],26% and 66%
same,Population Normal (%),[5],95% and 98%
same,Total Cell Count,[5],272 and 251
same,Population Apoptotic (%),[6],83% and 100%
same,Population Fragmented Nuclei (%),[6],17% and 9%
same,Population Healthy Nuclei (%),[6],58% and 89%
same,Population Hoechst High Intensity Objects (%),[6],15% and 9%
same,Population Membrane Permeable-Phenotype (%),[6],47% and 17%
same,Population Mitotic Cells (%),[6],16% and 0%
same,Population Normal (%),[6],84% and 90%
same,Population Pyknosed Nuclei (%),[6],24% and 0%
same,Total Cell Count,[6],159 and 78
same,Population Apoptotic (%),[7],82%
same,Population Fragmented Nuclei (%),[7],28%
same,Population Healthy Nuclei (%),[7],42%
same,Population Hoechst High Intensity Objects (%),[7],8%
same,Population Membrane Permeable-Phenotype (%),[7],61%
same,Population Mitochondria Different-Phenotype (%),[7],98%
same,Population Mitotic Cells (%),[7],17%
same,Population Normal (%),[7],91%
same,Population Pyknosed Nuclei (%),[7],29%
same,Population Tubulin-Different-Phenotype (%),[7],100%
same,Total Cell Count,[7],142
same,Population Apoptotic (%),[8],92%
same,Population Fragmented Nuclei (%),[8],16%
same,Population Healthy Nuclei (%),[8],60%
same,Population Hoechst High Intensity Objects (%),[8],3%
same,Population Membrane Permeable-Phenotype (%),[8],67%
same,Population Mitochondria Different-Phenotype (%),[8],100%
same,Population Mitotic Cells (%),[8],7%
same,Population Normal (%),[8],96%
same,Population Pyknosed Nuclei (%),[8],23%
same,Population Tubulin-Different-Phenotype (%),[8],97%
same,Total Cell Count,[8],58
same,Population Apoptotic (%),[9],91%
same,Population Fragmented Nuclei (%),[9],41%
same,Population Healthy Nuclei (%),[9],15%
same,Population Hoechst High Intensity Objects (%),[9],13%
same,Population Membrane Permeable-Phenotype (%),[9],86%
same,Population Mitochondria Different-Phenotype (%),[9],100%
same,Population Mitotic Cells (%),[9],8%
same,Population Normal (%),[9],86%
same,Population Pyknosed Nuclei (%),[9],42%
same,Population Tubulin-Different-Phenotype (%),[9],100%
same,Total Cell Count,[9],153
same,Population Apoptotic (%),[10],87%
same,Population Fragmented Nuclei (%),[10],13%
same,Population Healthy Nuclei (%),[10],67%
same,Population Hoechst High Intensity Objects (%),[10],15%
same,Population Membrane Permeable-Phenotype (%),[10],96%
same,Population Mitotic Cells (%),[10],12%
same,Population Normal (%),[10],84%
same,Population Pyknosed Nuclei (%),[10],18%
same,Total Cell Count,[10],62
